Tests used:
Assay type in all cases: functional
[1] = system: Hs-578T; assay: Cytotoxicity against human Hs578T cells assessed as growth inhibition at 10 uM after 48 hrs by sulphorhodamine B assay; details: read-out: GI
Summary of the method: (§1)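 NCI-60 one-dose screen per the NCI Drug Evaluation Branch protocol. Cells given a single 10 µM concentration with 48 h continuous exposure. Growth estimated by sulphorhodamine B protein assay. Result expressed as percentage growth inhibition relative to untreated growth.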

[2] = system: HL-60(TB); assay: Cytotoxicity against human HL-60(TB) cells assessed as growth inhibition at 10 uM after 48 hrs by sulphorhodamine B assay; details: HL-60, 48 h, read-out: GI
Summary of the method: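 NCI-60 one-dose primary screen run to the Drug Evaluation Branch protocol. Cells are exposed to a single 10 µM concentration for 48 h continuously, and growth is read by SRB protein assay. Data are reported as percent growth of treated cells, expressed as % growth inhibition.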

[3] = system: U-251; assay: Cytotoxicity against human U251 cells assessed as growth inhibition at 10 uM after 48 hrs by sulphorhodamine B assay; details: U-251, 48 h, read-out: GI; summary of the method: as §1
[4] = system: RXF 393; assay: Cytotoxicity against human RXF393 cells assessed as growth inhibition at 10 uM after 48 hrs by sulphorhodamine B assay; details: RXF 393, 48 h, read-out: GI; summary of the method: as §1
[5] = system: SNB-75; assay: Cytotoxicity against human SNB75 cells assessed as growth inhibition at 10 uM after 48 hrs by sulphorhodamine B assay; details: SNB-75, 48 h, read-out: GI; summary of the method: as §1
[6] = system: CCRF-CEM; assay: Cytotoxicity against human CCRF-CEM cells assessed as growth inhibition at 10 uM after 48 hrs by sulphorhodamine B assay; details: read-out: GI; summary of the method: as §1
[7] = system: LOX IMVI; assay: Cytotoxicity against human LOXIMVI cells assessed as growth inhibition at 10 uM after 48 hrs by sulphorhodamine B assay; details: read-out: GI; summary of the method: as §1
[8] = system: MCF7; assay: Cytotoxicity against human MCF7 cells assessed as growth inhibition at 10 uM after 48 hrs by sulphorhodamine B assay; details: MCF7, 48 h, read-out: GI; summary of the method: as §1
[9] = system: IGROV-1; assay: Cytotoxicity against human IGROV1 cells assessed as growth inhibition at 10 uM after 48 hrs by sulphorhodamine B assay; details: IGROV-1, 48 h, read-out: GI; summary of the method: as §1
[10] = system: HOP-92; assay: Cytotoxicity against human HOP92 cells assessed as growth inhibition at 10 uM after 48 hrs by sulphorhodamine B assay; details: HOP-92, 48 h, read-out: GI; summary of the method: as §1
[11] = system: OVCAR-4; assay: Cytotoxicity against human OVCAR4 cells assessed as growth inhibition at 10 uM after 48 hrs by sulphorhodamine B assay; details: OVCAR-4, 48 h, read-out: GI; summary of the method: as §1
[12] = system: T47D; assay: Cytotoxicity against human T47D cells assessed as growth inhibition at 10 uM after 48 hrs by sulphorhodamine B assay; details: read-out: GI; summary of the method: as §1
[13] = system: CAKI-1; assay: Cytotoxicity against human Caki1 cells assessed as growth inhibition at 10 uM after 48 hrs by sulphorhodamine B assay; details: CAKI-1, 48 h, read-out: GI; summary of the method: as §1
[14] = system: HT-29; assay: Cytotoxicity against human HT-29 cells assessed as growth inhibition at 10 uM after 48 hrs by sulphorhodamine B assay; details: HT-29, 48 h, read-out: GI; summary of the method: as §1
[15] = system: HCT-15; assay: Cytotoxicity against human HCT15 cells assessed as growth inhibition at 10 uM after 48 hrs by sulphorhodamine B assay; details: HCT-15, 48 h, read-out: GI; summary of the method: as §1
[16] = system: UO-31; assay: Cytotoxicity against human UO31 cells assessed as growth inhibition at 10 uM after 48 hrs by sulphorhodamine B assay; details: UO-31, 48 h, read-out: GI; summary of the method: as §1
[17] = system: OVCAR-5; assay: Cytotoxicity against human OVCAR5 cells assessed as growth inhibition at 10 uM after 48 hrs by sulphorhodamine B assay; details: OVCAR-5, 48 h, read-out: GI; summary of the method: as §1
[18] = system: NCI/ADR-RES; assay: Cytotoxicity against human NCI/ADR-RES cells assessed as growth inhibition at 10 uM after 48 hrs by sulphorhodamine B assay; details: read-out: GI; summary of the method: as §1
[19] = system: MDA-MB-468; assay: Cytotoxicity against human MDA-MB-468 cells assessed as growth inhibition at 10 uM after 48 hrs by sulphorhodamine B assay; details: MDA-MB-468, 48 h, read-out: GI; summary of the method: as §1
[20] = system: K562; assay: Cytotoxicity against human K562 cells assessed as growth inhibition at 10 uM after 48 hrs by sulphorhodamine B assay; details: K562, 48 h, read-out: GI; summary of the method: as §1
[21] = system: M14; assay: Cytotoxicity against human M14 cells assessed as growth inhibition at 10 uM after 48 hrs by sulphorhodamine B assay; details: M14, 48 h, read-out: GI; summary of the method: as §1
[22] = system: RPMI-8226; assay: Cytotoxicity against human RPMI8226 cells assessed as growth inhibition at 10 uM after 48 hrs by sulphorhodamine B assay; details: RPMI-8226, 48 h, read-out: GI; summary of the method: as §1
[23] = system: SF-295; assay: Cytotoxicity against human SF295 cells assessed as growth inhibition at 10 uM after 48 hrs by sulphorhodamine B assay; details: SF-295, 48 h, read-out: GI; summary of the method: as §1
[24] = system: SK-OV-3; assay: Cytotoxicity against human SKOV3 cells assessed as growth inhibition at 10 uM after 48 hrs by sulphorhodamine B assay; details: SK-OV-3, 48 h, read-out: GI; summary of the method: as §1
[25] = system: MOLT-4; assay: Cytotoxicity against human MOLT4 cells assessed as growth inhibition at 10 uM after 48 hrs by sulphorhodamine B assay; details: MOLT-4, 48 h, read-out: GI; summary of the method: as §1
[26] = system: NCI-H522; assay: Cytotoxicity against human NCI-H522 cells assessed as growth inhibition at 10 uM after 48 hrs by sulphorhodamine B assay; details: NCI-H522, 48 h, read-out: GI; summary of the method: as §1
[27] = Cytotoxicity against human EKVX cells assessed as growth inhibition at 10 uM after 48 hrs by sulphorhodamine B assay; details: read-out: GI; summary of the method: as §1
[28] = system: SNB-19; assay: Cytotoxicity against human SNB19 cells assessed as growth inhibition at 10 uM after 48 hrs by sulphorhodamine B assay; details: SNB-19, 48 h, read-out: GI; summary of the method: as §1
[29] = system: UACC-62; assay: Cytotoxicity against human UACC62 cells assessed as growth inhibition at 10 uM after 48 hrs by sulphorhodamine B assay; details: UACC-62, 48 h, read-out: GI; summary of the method: as §1
[30] = system: A498; assay: Cytotoxicity against human A498 cells assessed as growth inhibition at 10 uM after 48 hrs by sulphorhodamine B assay; details: A498, 48 h, read-out: GI; summary of the method: as §1
[31] = system: MDA-MB-435; assay: Cytotoxicity against human MDA-MB-435 cells assessed as growth inhibition at 10 uM after 48 hrs by sulphorhodamine B assay; details: MDA-MB-435, 48 h, read-out: GI; summary of the method: as §1
[32] = system: A549; assay: Cytotoxicity against human A549 cells assessed as growth inhibition at 10 uM after 48 hrs by sulphorhodamine B assay; details: A549, 48 h, read-out: GI; summary of the method: as §1
[33] = system: DU-145; assay: Cytotoxicity against human DU145 cells assessed as growth inhibition at 10 uM after 48 hrs by sulphorhodamine B assay; details: DU-145, 48 h, read-out: GI; summary of the method: as §1
[34] = system: PC-3; assay: Cytotoxicity against human PC3 cells assessed as growth inhibition at 10 uM after 48 hrs by sulphorhodamine B assay; details: PC-3, 48 h, read-out: GI; summary of the method: as §1
[35] = system: SF-268; assay: Cytotoxicity against human SF268 cells assessed as growth inhibition at 10 uM after 48 hrs by sulphorhodamine B assay; details: SF-268, 48 h, read-out: GI; summary of the method: as §1
[36] = system: SK-MEL-5; assay: Cytotoxicity against human SK-MEL-5 cells assessed as growth inhibition at 10 uM after 48 hrs by sulphorhodamine B assay; details: SK-MEL-5, 48 h, read-out: GI; summary of the method: as §1
[37] = system: ACHN; assay: Cytotoxicity against human ACHN cells assessed as growth inhibition at 10 uM after 48 hrs by sulphorhodamine B assay; details: read-out: GI; summary of the method: as §1
[38] = system: NCI-H23; assay: Cytotoxicity against human NCI-H23 cells assessed as growth inhibition at 10 uM after 48 hrs by sulphorhodamine B assay; details: NCI-H23, 48 h, read-out: GI; summary of the method: as §1
[39] = system: HCT-116; assay: Cytotoxicity against human HCT116 cells assessed as growth inhibition at 10 uM after 48 hrs by sulphorhodamine B assay; details: HCT-116, 48 h, read-out: GI; summary of the method: as §1
[40] = system: SR; assay: Cytotoxicity against human SR cells assessed as growth inhibition at 10 uM after 48 hrs by sulphorhodamine B assay; details: read-out: GI; summary of the method: as §1
[41] = system: SK-MEL-2; assay: Cytotoxicity against human SK-MEL-2 cells assessed as growth inhibition at 10 uM after 48 hrs by sulphorhodamine B assay; details: SK-MEL-2, 48 h, read-out: GI; summary of the method: as §1

CC1CCCc2c1nc1[nH]c(=O)nc(N)c1c2-c1ccc(Cl)cc1 (stereo unspecified)
inhibition of growth at 10 µM [1]: 19.4%
inhibition of growth at 10 µM [2]: 24.6%
inhibition of growth at 10 µM [3]: 10.2%
inhibition of growth at 10 µM [4]: < 10%
inhibition of growth at 10 µM [5]: 11%
inhibition of growth at 10 µM [6]: < 10%
inhibition of growth at 10 µM [7]: < 10%
inhibition of growth at 10 µM [8]: < 10%
inhibition of growth at 10 µM [9]: < 10%
inhibition of growth at 10 µM [10]: 27.7%
inhibition of growth at 10 µM [11]: 13.6%
inhibition of growth at 10 µM [12]: 29.5%
inhibition of growth at 10 µM [13]: < 10%
inhibition of growth at 10 µM [14]: < 10%
inhibition of growth at 10 µM [15]: 10%
inhibition of growth at 10 µM [16]: 10%
inhibition of growth at 10 µM [17]: < 10%
inhibition of growth at 10 µM [18]: < 10%
inhibition of growth at 10 µM [19]: 10%
inhibition of growth at 10 µM [20]: 36.4%
inhibition of growth at 10 µM [21]: < 10%
inhibition of growth at 10 µM [22]: 23%
inhibition of growth at 10 µM [23]: < 10%
inhibition of growth at 10 µM [24]: < 10%
inhibition of growth at 10 µM [25]: < 10%
inhibition of growth at 10 µM [26]: 12.9%
inhibition of growth at 10 µM [27]: < 10%
inhibition of growth at 10 µM [28]: 16.6%
inhibition of growth at 10 µM [29]: 25.4%
inhibition of growth at 10 µM [30]: < 10%
inhibition of growth at 10 µM [31]: < 10%
inhibition of growth at 10 µM [32]: 11.5%
inhibition of growth at 10 µM [33]: 14%
inhibition of growth at 10 µM [34]: 12.7%
inhibition of growth at 10 µM [35]: < 10%
inhibition of growth at 10 µM [36]: < 10%
inhibition of growth at 10 µM [37]: < 10%
inhibition of growth at 10 µM [38]: 10%
inhibition of growth at 10 µM [39]: 14%
inhibition of growth at 10 µM [40]: < 10%
inhibition of growth at 10 µM [41]: < 10%

Source: ChEMBL document CHEMBL2375313, “Synthesis, in vitro antitumor evaluation and DNA-binding study of novel tetrahydroquinolines and some derived tricyclic and tetracyclic ring systems” (Eur J Med Chem, 2013)
